Test results from ChEMBL document CHEMBL4052814, “GNE-781, A Highly Advanced Potent and Selective Bromodomain Inhibitor of Cyclic Adenosine Monophosphate Response Element Binding Protein, Binding Protein (CBP)” (J Med Chem, 2017).

Tests used:
[1] = Antitumor activity against human MOLM16 cells xenografted in C.B-17 SCID beige mouse assessed as tumor growth inhibition at 10 mg/kg administered via oral gavage as bid for 21 days relative to control; type: functional; conditions: read-out: TGI
Outline: (§1)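 Female C.B-17 SCID.bg mice received 5 million MOLM-16 cells s.c. in HBSS/Matrigel in the right flank. Dosing began at 130–300 mm3: oral gavage BID for 21 days in 0.5% methylcellulose, 0.2% Tween 80, n=10/group. Caliper volumes taken; %TGI computed from the area under the mixed-model spline-fitted curve per day versus vehicle.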

[2] = tested on: Mus musculus; test: In vivo inhibition of CBP in human MOLM16 cells xenografted in C.B-17 SCID beige mouse assessed as MYC transcript levels at 3 mg/kg administered via oral gavage as bid for 21 days measured 16 hrs post last dose by real time-PCR method; type: functional; design: scale not given: the % may be the effect or the level left
[3] = tested on: Plasma; test: Drug uptake in plasma of C.B-17 SCID beige mouse xenografted with human MOLM16 cells at 3 to 30 mg/kg administered via oral gavage as bid for 21 days measured 2 to 24 hrs post last dose by LC-MS/MS method; type: ADME, organism-based; conditions: in vivo
[4] = biological target: Cytochrome P450 2D6 (Homo sapiens, UniProt P10635); test: Inhibition of CYP2D6 (unknown origin); type: ADME
Chain of Cytochrome P450 2D6 (P10635 whole entry): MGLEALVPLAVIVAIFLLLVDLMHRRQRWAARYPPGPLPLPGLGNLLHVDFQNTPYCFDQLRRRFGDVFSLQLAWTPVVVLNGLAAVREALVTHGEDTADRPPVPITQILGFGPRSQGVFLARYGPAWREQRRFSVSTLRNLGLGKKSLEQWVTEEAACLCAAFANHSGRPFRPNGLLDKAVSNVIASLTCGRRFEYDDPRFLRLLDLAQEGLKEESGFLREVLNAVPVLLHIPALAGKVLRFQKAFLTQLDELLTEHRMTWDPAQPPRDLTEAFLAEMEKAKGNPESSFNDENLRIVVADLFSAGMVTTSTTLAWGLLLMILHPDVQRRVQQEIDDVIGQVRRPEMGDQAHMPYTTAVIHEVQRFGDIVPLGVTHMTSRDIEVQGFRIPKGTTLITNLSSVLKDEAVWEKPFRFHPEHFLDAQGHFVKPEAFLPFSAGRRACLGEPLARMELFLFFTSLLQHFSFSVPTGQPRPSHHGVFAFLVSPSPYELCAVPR

[5] = Cytotoxicity against induced-Treg cells differentiated from human PBMC derived naive CD4-positive T cells assessed as effect on cell viability at 0.001 to 2 uM measured after 4 days by […] dye-based flow cytometry; conditions: 96 h
Outline: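 Naïve CD4+ T cells from healthy-donor PBMC were differentiated to iTregs with anti-CD3, anti-CD28, rIL-2 (10 ng/ml) and rTGFβ in RPMI-1640 with 10% FCS. Compound was tested from 2 µM in 2-fold dilutions, with DMSO as control. Cells were harvested on day 4 and viability was scored by flow cytometry with a fixable viability dye.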

[6] = biological target: Cytochrome P450 3A4 (Homo sapiens, UniProt P08684); test: Inhibition of CYP3A4 (unknown origin); type: ADME
Chain of Cytochrome P450 3A4 (P08684 whole entry): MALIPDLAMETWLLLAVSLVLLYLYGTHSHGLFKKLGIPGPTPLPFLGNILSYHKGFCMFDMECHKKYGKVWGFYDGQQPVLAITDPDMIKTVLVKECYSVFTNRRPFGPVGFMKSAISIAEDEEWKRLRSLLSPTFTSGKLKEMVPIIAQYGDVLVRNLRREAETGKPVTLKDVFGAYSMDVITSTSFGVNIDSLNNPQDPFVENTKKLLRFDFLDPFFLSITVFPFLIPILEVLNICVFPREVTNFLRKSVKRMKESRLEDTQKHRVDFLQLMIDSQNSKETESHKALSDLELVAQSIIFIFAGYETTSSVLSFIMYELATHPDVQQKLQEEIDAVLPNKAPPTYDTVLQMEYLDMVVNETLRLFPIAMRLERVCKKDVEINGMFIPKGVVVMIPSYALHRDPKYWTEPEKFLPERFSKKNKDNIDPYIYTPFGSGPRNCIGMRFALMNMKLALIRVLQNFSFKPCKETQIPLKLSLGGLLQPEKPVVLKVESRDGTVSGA

[7] = tested on: Mus musculus; test: In vivo inhibition of CBP in human MOLM16 cells xenografted in C.B-17 SCID beige mouse assessed as suppression of MYC transcript levels at 10 mg/kg administered via oral gavage […] measured 2 hrs post last dose by real time-PCR method relative to control; type: functional
Outline: (§2)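 MOLM-16 subcutaneous xenografts in SCID beige mice received single oral doses of 3–30 mg/kg (n=3/group). Tumors were taken at time points from 2 to 24 h. MYC transcript was measured in tumor RNA by one-step TaqMan qRT-PCR with ACTB as housekeeping gene. Results are given relative to vehicle-treated animals by the comparative Ct method.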

[8] = Drug uptake in tumor of C.B-17 SCID beige mouse xenografted with human MOLM16 cells at 3 to 30 mg/kg administered via oral gavage […] measured 2 to 24 hrs post last dose by LC-MS/MS method; type: ADME, organism-based, Neoplasm; conditions: in vivo
Outline: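 In MOLM-16 xenograft mice given single oral doses of 3–30 mg/kg, plasma and tumor were sampled from 2 to 24 h. Tumor was homogenized in 4 volumes of water. Both matrices were extracted with acetonitrile with labetalol as internal standard and measured by LC-MS/MS. Levels were corrected for plasma protein and tissue binding to give unbound concentrations.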

[9] = Antitumor activity against human MOLM16 cells xenografted in C.B-17 SCID beige mouse assessed as tumor growth inhibition at 30 mg/kg administered via oral gavage as bid for 21 days relative to control; type: functional; conditions: read-out: TGI; outline: as §1
[10] = species on record: Homo sapiens; test: Selectivity ratio of IC50 for human recombinant His-tagged BRD4 bromodomain-1 to IC50 for human recombinant His-tagged P300
[11] = tested on: Mus musculus; test: In vivo inhibition of CBP in human MOLM16 cells xenografted in C.B-17 SCID beige mouse assessed as suppression of MYC transcript levels at 30 mg/kg administered via oral gavage […] measured 2 hrs post last dose by real time-PCR method relative to control; type: functional; outline: as §2
[12] = biological target: Cytochrome P450 2C19 (Homo sapiens, UniProt P33261); test: Inhibition of CYP2C19 (unknown origin); type: ADME
Chain of Cytochrome P450 2C19 (P33261 whole entry): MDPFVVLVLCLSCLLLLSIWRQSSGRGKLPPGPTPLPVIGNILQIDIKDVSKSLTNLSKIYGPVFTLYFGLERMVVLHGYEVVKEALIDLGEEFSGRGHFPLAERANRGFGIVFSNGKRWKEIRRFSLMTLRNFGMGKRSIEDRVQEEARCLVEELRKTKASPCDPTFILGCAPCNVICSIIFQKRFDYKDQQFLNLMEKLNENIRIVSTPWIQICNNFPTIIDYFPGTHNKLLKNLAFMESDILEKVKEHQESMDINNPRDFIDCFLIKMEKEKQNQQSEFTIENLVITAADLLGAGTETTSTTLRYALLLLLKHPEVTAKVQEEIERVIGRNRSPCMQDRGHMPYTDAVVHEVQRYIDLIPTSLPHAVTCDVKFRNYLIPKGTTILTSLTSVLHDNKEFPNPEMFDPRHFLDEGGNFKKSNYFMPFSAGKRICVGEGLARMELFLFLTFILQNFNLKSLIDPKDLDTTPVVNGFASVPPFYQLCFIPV

[13] = biological target: Cytochrome P450 2C9 (Homo sapiens, UniProt P11712); test: Inhibition of CYP2C9 (unknown origin); type: ADME
Chain of Cytochrome P450 2C9 (P11712 whole entry): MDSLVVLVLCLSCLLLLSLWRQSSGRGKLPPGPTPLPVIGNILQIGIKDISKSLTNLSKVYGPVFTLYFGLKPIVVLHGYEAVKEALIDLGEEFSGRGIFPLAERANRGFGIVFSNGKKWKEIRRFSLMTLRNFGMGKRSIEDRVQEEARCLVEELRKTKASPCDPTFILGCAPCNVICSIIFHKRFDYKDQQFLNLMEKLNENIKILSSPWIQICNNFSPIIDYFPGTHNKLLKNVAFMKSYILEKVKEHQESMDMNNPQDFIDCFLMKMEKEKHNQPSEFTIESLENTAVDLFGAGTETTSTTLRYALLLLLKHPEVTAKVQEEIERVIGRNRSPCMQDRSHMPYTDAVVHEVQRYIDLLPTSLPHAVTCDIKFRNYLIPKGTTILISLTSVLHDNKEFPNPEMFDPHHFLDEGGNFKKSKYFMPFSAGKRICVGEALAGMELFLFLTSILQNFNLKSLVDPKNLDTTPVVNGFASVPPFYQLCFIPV

[14] = biological target: Cytochrome P450 1A2 (Homo sapiens, UniProt P05177); test: Inhibition of CYP1A2 (unknown origin); type: ADME
Chain of Cytochrome P450 1A2 (P05177 whole entry): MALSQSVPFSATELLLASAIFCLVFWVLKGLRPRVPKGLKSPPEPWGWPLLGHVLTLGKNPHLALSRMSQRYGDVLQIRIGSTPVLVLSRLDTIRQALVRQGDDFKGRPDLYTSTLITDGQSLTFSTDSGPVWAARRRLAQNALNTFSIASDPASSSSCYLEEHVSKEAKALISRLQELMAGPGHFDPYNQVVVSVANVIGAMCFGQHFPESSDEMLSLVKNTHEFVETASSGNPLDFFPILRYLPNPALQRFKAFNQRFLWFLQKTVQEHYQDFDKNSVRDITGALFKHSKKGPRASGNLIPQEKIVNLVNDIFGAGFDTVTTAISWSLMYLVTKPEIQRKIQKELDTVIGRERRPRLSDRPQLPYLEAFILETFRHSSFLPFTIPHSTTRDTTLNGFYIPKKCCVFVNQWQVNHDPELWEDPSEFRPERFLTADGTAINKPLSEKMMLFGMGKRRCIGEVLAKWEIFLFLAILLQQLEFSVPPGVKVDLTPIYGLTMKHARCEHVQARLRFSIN

[15] = biological target: T1, CREB-binding protein (Homo sapiens, UniProt Q92793); test: Displacement of biotinylated histone H3K14 peptide ligand from human recombinant His-tagged CBP measured after 10 mins by TR-FRET assay
T1 sequence (Q92793 whole entry): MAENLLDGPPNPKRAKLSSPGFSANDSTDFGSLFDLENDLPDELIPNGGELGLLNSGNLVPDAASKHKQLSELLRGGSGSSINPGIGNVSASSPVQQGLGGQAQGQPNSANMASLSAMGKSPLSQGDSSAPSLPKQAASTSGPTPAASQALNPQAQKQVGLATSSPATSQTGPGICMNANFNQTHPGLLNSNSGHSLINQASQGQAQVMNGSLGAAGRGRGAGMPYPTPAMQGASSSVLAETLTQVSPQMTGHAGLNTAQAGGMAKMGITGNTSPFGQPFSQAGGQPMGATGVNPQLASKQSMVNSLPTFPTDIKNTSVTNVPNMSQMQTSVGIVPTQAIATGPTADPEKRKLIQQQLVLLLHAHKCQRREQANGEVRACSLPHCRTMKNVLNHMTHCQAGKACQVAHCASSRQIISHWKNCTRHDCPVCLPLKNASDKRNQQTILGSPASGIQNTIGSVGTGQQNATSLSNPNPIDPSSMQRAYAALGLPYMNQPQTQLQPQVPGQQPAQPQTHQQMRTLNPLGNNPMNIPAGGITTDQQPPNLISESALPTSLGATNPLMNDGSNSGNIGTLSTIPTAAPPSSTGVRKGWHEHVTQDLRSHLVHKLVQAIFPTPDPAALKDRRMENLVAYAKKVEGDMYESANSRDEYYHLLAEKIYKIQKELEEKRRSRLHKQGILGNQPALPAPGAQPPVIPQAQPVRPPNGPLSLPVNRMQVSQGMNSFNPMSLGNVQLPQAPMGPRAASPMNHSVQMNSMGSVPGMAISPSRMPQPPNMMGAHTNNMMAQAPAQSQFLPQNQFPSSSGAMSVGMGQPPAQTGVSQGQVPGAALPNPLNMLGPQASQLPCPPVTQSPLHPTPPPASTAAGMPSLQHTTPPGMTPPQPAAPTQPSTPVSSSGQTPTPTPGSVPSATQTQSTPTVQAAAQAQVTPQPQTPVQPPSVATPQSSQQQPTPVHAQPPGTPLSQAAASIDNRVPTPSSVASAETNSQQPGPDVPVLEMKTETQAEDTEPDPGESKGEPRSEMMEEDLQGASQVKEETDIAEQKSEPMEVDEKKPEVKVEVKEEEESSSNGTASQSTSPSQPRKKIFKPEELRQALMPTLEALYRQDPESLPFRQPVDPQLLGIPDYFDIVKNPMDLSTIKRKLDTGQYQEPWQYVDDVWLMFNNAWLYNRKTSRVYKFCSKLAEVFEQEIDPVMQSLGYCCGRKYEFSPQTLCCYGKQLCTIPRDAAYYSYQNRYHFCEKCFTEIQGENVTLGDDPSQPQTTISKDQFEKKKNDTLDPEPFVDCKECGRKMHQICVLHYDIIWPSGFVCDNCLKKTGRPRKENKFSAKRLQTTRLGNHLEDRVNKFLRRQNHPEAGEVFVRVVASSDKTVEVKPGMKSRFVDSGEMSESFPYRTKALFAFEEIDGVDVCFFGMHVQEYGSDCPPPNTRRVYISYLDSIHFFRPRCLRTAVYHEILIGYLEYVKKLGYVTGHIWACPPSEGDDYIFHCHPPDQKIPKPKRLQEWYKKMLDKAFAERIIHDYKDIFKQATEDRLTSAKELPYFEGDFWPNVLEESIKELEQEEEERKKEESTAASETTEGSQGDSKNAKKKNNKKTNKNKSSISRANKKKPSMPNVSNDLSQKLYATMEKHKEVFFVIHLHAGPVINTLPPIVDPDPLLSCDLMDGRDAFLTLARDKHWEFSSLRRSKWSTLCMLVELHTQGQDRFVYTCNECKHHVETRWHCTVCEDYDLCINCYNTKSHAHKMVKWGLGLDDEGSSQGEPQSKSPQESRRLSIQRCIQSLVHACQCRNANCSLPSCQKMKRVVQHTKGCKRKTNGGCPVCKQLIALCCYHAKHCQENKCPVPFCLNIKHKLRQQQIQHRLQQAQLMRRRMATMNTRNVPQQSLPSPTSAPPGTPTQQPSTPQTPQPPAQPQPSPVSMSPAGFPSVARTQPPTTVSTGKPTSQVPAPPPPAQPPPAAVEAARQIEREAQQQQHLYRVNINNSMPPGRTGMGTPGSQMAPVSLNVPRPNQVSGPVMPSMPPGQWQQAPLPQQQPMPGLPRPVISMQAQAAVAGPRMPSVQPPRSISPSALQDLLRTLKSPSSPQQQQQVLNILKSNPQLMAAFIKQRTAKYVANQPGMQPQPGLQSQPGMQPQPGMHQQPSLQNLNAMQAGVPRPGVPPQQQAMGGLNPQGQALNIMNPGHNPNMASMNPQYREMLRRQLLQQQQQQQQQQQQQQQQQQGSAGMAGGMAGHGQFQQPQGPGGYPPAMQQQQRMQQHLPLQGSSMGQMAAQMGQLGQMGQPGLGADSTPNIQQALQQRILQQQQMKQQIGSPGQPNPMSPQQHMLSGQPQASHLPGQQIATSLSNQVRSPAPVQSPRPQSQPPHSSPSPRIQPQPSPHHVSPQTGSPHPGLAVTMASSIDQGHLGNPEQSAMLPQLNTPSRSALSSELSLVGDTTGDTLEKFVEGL

[16] = biological target: T2, Bromodomain-containing protein 4 (Homo sapiens, UniProt O60885); test: Displacement of biotinylated histone H3K14 peptide ligand from human recombinant His-tagged BRD4 bromodomain-2 measured after 10 mins by TR-FRET assay
[17] = biological target: T1, CREB-binding protein; test: Inhibition of CBP in human MV-4-11 cells assessed as decrease in MYC expression incubated for 4 hrs measured by luminescence method; type: cell-based
[18] = biological target: T2, Bromodomain-containing protein 4; test: Displacement of biotinylated histone H3K14 peptide ligand from human recombinant His-tagged BRD4 bromodomain-1 measured after 10 mins by TR-FRET assay

Drug uptake [3] | IC50 [4] | IC50 [6] | Drug uptake [8] | Ratio IC50 [10] | IC50 [12] | IC50 [13] | IC50 [14] | IC50 [15] | IC50 [16] | EC50 [17] | IC50 [18] | Compound | inhibition in vivo at 10 mg/kg [1] | Activity [2] | Activity [5] | Imax [7] | inhibition in vivo at 30 mg/kg [9] | Imax [11]
Active | > 10 µM | > 10 µM | Active | 4250 | > 10 µM | > 10 µM | > 10 µM |  |  |  |  | CNC(=O)N1CCc2c(c(N3CCCc4cc(-c5cnn(C)c5)c(C(F)F)cc43)nn2C2CCOCC2)C1 | 71% | 150% | Non-Toxic | 87% | 89% | 88%
 |  |  |  |  |  |  |  | 1.1 nM | > 20 µM | 14 nM | 4.2 µM | CC(=O)N1CCc2c(c(N3CCCc4cc(-c5cnn(C)c5)c(C(F)F)cc43)nn2C2CCOCC2)C1 |  |  |  |  |  | 
